Assay results from ChEMBL document CHEMBL3797067, “Part 3: Notch-sparing γ-secretase inhibitors: SAR studies of 2-substituted aminopyridopyrimidinones” (Bioorg Med Chem Lett, 2016).
Active and inactive are the calls of the source. No cut-off for these calls is given here.

Columns and labels:
[1] = molecular target: T1, Gamma-secretase (Homo sapiens) (UniProt Q96BI3+Q9NZ42+Q8WW43+P49768+Q92542+P49810); assay: Inhibition of human gamma-secretase assessed as inhibition of amyloid beta 40 production using recombinant APP C100FLAG as substrate at 100 uM after 4 hrs by ELISA relative to control; format: protein-complex assay
Method in brief: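 Purified human γ-secretase complex incubated with recombinant C100 FLAG substrate in 0.2% CHAPSO/HEPES, pH 7.5. Compound added from DMSO stock to a final 100 μM with 1% final DMSO. Reaction run 4 h at 37°C and stopped with 0.5% SDS. Aβ40 quantified by specific ELISA and expressed as percent inhibition versus DMSO control.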

[2] = molecular target: T1, Gamma-secretase (Homo sapiens); assay: Inhibition of human gamma-secretase assessed as inhibition of notch1 processing at 100 uM using N100Flag as substrate by western blot analysis; format: protein-complex assay
[3] = Permeability of the compound from apical to basolateral side; format: ADME; conditions: not told; read-out: permeability
[4] = Protein binding in human plasma; format: ADME, cell-free; conditions: read-out: PPB (converted)
[5] = Metabolic stability of the compound in human liver microsomes assessed as parent compound remaining after 60 mins; format: ADME; conditions: read-out: Stability
[6] = Metabolic stability of the compound in rat liver microsomes assessed as parent compound remaining after 60 mins; format: ADME; conditions: read-out: Stability
Gamma-secretase = assay: Inhibition of gamma-secretase (unknown origin) assessed as inhibition of amyloid beta 42 production by cell-based assay; design: species or system Homo sapiens
[7] = Lipophilicity, logD of the compound; format: physicochemical; conditions: octanol/water
[8] = molecular target: T1, Gamma-secretase (Homo sapiens); assay: Inhibition of gamma-secretase (unknown origin) assessed as inhibition of amyloid beta 42 production at 100 uM by cell-based assay

Structure (SMILES)	inhibition [1] [%]	inhibition [2]	other results
Cn1c(=O)c(-c2c(Cl)cccc2Cl)cc2cnc(Nc3ccc(C(F)(F)F)cc3)nc21	12		
Cn1c(=O)c(-c2c(Cl)cccc2Cl)cc2cnc(N3CCN(CC4CCCO4)CC3)nc21 (configuration not stated)	0		
CSc1cccc(Nc2ncc3cc(-c4c(Cl)cccc4Cl)c(=O)n(C)c3n2)c1	0	inactive	
Cn1c(=O)c(-c2c(F)cccc2F)cc2cnc(N3CCN(c4ccc(F)cc4)CC3)nc21	20	Active	
Cn1c(=O)c(-c2c(Cl)cccc2Cl)cc2cnc(N3CCN(c4ccccn4)CC3)nc21	0		
Cn1c(=O)c(-c2ccc(C(C)(C)C)cc2)cc2cnc(N3CCN(c4ccc(F)cc4)CC3)nc21	2		
Cn1c(=O)c(-c2c(Cl)cccc2Cl)cc2cnc(N3CCN(c4ccc(F)cc4)CC3)nc21	68	inactive	Papp A→B [3]: 0.1 ×10⁻⁶ cm/s; fraction unbound [4]: 0.011; remaining at 1 h [5]: 74%; remaining at 1 h [6]: 72%; IC50 (Gamma-secretase): 2.7 µM; logD [7]: > 4
Cn1c(=O)c(-c2c(Cl)cccc2Cl)cc2cnc(N3CCN(c4ncccn4)CC3)nc21	0		
Cn1c(=O)c(-c2ccc(Cl)cc2)cc2cnc(N3CCN(c4ccc(F)cc4)CC3)nc21	0		
CSc1ccc(Nc2ncc3cc(-c4c(Cl)cccc4Cl)c(=O)n(C)c3n2)cc1	47	inactive	IC50 (Gamma-secretase): 26 µM
Cn1c(=O)ccc2cnc(N3CCN(c4ccc(F)cc4)CC3)nc21	0		
CCCCCCNc1ncc2cc(-c3c(Cl)cccc3Cl)c(=O)n(C)c2n1	53	Active	
CN1CCN(c2ncc3cc(-c4c(Cl)cccc4Cl)c(=O)n(C)c3n2)CC1	0	inactive	inhibition [8]: 7%
Cn1c(=O)c(-c2ccccc2)cc2cnc(N3CCN(c4ccc(F)cc4)CC3)nc21	14	Active	
Cn1c(=O)c(-c2c(Cl)cccc2Cl)cc2cnc(N3CCN(Oc4cccnc4)CC3)nc21	0		inhibition [8]: 0%
COc1ccc(Nc2ncc3cc(-c4c(Cl)cccc4Cl)c(=O)n(C)c3n2)cc1	47	inactive	

More lines, main results first:

inhibition [1] [%]	inhibition [2]	Structure (SMILES)	other results
0	inactive	CC(C)Nc1ncc2cc(-c3c(Cl)cccc3Cl)c(=O)n(C)c2n1	
59	inactive	Cn1c(=O)c(-c2c(Cl)cccc2Cl)cc2cnc(NCc3ccccn3)nc21	
26		Cn1c(=O)c(-c2c(Cl)cccc2Cl)cc2cnc(Nc3ccccc3)nc21	
73	Active	CC(C)N(Cc1cc(F)cc(F)c1)c1ncc2cc(-c3c(Cl)cccc3Cl)c(=O)n(C)c2n1	
0		Cn1c(=O)c(-c2c(Cl)cccc2Cl)cc2cnc(NCc3ccccc3)nc21	
50	inactive	CC(C)N(Cc1ccc(Cl)c(Cl)c1)c1ncc2cc(-c3c(Cl)cccc3Cl)c(=O)n(C)c2n1	
48	inactive	CN(CCc1ccccc1)c1ncc2cc(-c3c(Cl)cccc3Cl)c(=O)n(C)c2n1	
90	inactive	CC(C)N(Cc1ccccc1)c1ncc2cc(-c3c(Cl)cccc3Cl)c(=O)n(C)c2n1	Papp A→B [3]: 2.3 ×10⁻⁶ cm/s; fraction unbound [4]: 0.057; remaining at 1 h [5]: 72%; remaining at 1 h [6]: 4%; logD [7]: > 4
